≈ marks a conversion by molar mass, not a printed value. Calls of active or inactive are those of the source. No cut-off for these calls is given here.
Key:
[1] = system: Mus musculus; assay: Antiinflammatory activity in ICR mouse assessed as inhibition of carrageenan-induced paw edema at 10 mg/kg, ip administered 30 mins before carrageenan challenge measured after 3 hrs by plethysmometer analysis; assay type: functional, organism-based; parameters: dose 10 mg/kg
Summary of the method: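 Male ICR mice (n = 6) received saline, indomethacin 10 mg/kg or drug i.p. 30 min before 50 μL of 1% carrageenan in the right hind paw. Paw volume was read by plethysmometer immediately and at 1−5 h. Swelling was expressed as the ratio of right paw volume after carrageenan to volume before.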

[2] = system: Mus musculus; assay: Antiinflammatory activity in ICR mouse assessed as inhibition of carrageenan-induced iNOS protein expression in paw at 10 mg/kg, ip administered 30 mins before carrageenan challenge by Western blotting relative to control; assay type: functional; conditions: route intraperitoneal
Summary of the method: (§1)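 Male ICR mice (18−25 g, n = 6 per group) given drug or saline i.p. 30 min before 50 μL of 1% carrageenan into the right hind paw plantar side. Paw soft tissue was homogenized in CHAPS buffer with protease inhibitors. About 30 μg protein run on 10% SDS-PAGE, immunoblotted for iNOS or COX-2, ECL detection, normalized to β-actin. Indomethacin 10 mg/kg as positive control.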

[3] = system: Mus musculus; assay: Antiinflammatory activity in ICR mouse assessed as inhibition of carrageenan-induced COX2 protein expression in paw at 10 mg/kg, ip administered 30 mins before carrageenan challenge by Western blotting relative to control; assay type: functional; conditions: route intraperitoneal; summary of the method: as §1
[4] = system: Mus musculus; assay: Antiinflammatory activity in ICR mouse assessed as inhibition of carrageenan-induced neutrophil infiltration in paw at 10 mg/kg, ip administered 30 mins before carrageenan challenge; assay type: functional, organism-based; parameters: dose 10 mg/kg
[5] = system: Mus musculus; assay: Antiinflammatory activity in ICR mouse assessed as inhibition of carrageenan-induced decrease in CAT activity in liver at 10 mg/kg, ip administered 30 mins before carrageenan challenge measured after 5 hrs; assay type: functional, organism-based; parameters: dose 10 mg/kg
Summary of the method: (§2)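 Liver catalase, SOD and GPx activities determined 5 h after intrapaw carrageenan in ICR mice given drug i.p. 30 min beforehand. Indomethacin 10 mg/kg as positive control.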

[6] = system: Mus musculus; assay: Antiinflammatory activity in ICR mouse assessed as inhibition of carrageenan-induced decrease in SOD activity in liver at 10 mg/kg, ip administered 30 mins before carrageenan challenge measured after 5 hrs; assay type: functional, organism-based; parameters: dose 10 mg/kg; summary of the method: as §2
[7] = system: Mus musculus; assay: Antiinflammatory activity in ICR mouse assessed as inhibition of carrageenan-induced decrease in GPx activity in liver at 10 mg/kg, ip administered 30 mins before carrageenan challenge measured after 5 hrs; assay type: functional, organism-based; parameters: dose 10 mg/kg; summary of the method: as §2
[8] = system: Mus musculus; assay: Antiinflammatory activity in ICR mouse assessed as inhibition of carrageenan-induced TNFalpha level in paw serum at 10 mg/kg, ip administered 30 mins before carrageenan challenge measured after 5 hrs by ELISA; assay type: functional, organism-based; parameters: dose 10 mg/kg
Summary of the method: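 ICR mice (n = 6) dosed i.p. 30 min before intraplantar 1% carrageenan; blood collected at sacrifice and stored at −80 °C. Serum TNF-α quantified by commercial ELISA, reported in pg/mL from the standard-curve regression. Indomethacin 10 mg/kg as reference.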

[9] = system: Mus musculus; assay: Antiinflammatory activity in ICR mouse assessed as inhibition of carrageenan-induced malondialdehyde level in paw serum at 10 mg/kg, ip administered 30 mins before carrageenan challenge measured after 5 hrs by TRARS method; assay type: functional, organism-based; parameters: dose 10 mg/kg
Summary of the method: (§3)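 Carrageenan (1%, 50 μL intraplantar) given to ICR mice 30 min after i.p. dosing; right hind paws dissected at end and kept at −80 °C. Malondialdehyde measured by thiobarbituric acid reaction under acidic high-temperature conditions, red TBARS complex read at 532 nm.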

[10] = system: RAW264.7; assay: Antiinflammatory activity in mouse RAW264.7 cells assessed as inhibition of LPS-induced nitric oxide production treated 1 hr before LPS challenge measured after 24 hrs by Griess method; assay type: functional, cell-based
Summary of the method: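 RAW264.7 cells preincubated 1 h with drug at 0, 1, 5 or 10 μg/mL, then co-treated with 100 ng/mL LPS at 37 °C for 24 h. Culture medium mixed 1:1 with Griess reagent (1% sulfanilamide, 0.1% naphthyl ethylenediamine, 5% phosphoric acid), 10 min at room temperature, absorbance 540 nm against a nitrite standard curve.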

[11] = system: RAW264.7; assay: Cytotoxicity against LPS-stimulated mouse RAW264.7 cells assessed as cell viability at 10 ug/ml treated 1 hr before LPS challenge measured after 24 hrs by MTT assay; assay type: cell-based; conditions: raw264.7, 24 h
Summary of the method: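 RAW264.7 cells (2 × 10^5/well) grown 1 day to near confluence, pretreated 1 h with drug (0−10 μg/mL), then co-stimulated with 100 ng/mL LPS for 24 h. After DPBS washes, cells got 0.5 mg/mL MTT for 2 h at 37 °C, then DMSO for 30 min, and absorbance was read at 570 nm.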

[12] = Cytotoxicity against human leukemia cells; assay type: functional, cell-based; conditions: Leukemia cell
[13] = Cytotoxicity against human breast cancer cells; assay type: functional, cell-based; conditions: Cancer cell lines
[14] = system: HCT-116; assay: Cytotoxicity against human HCT116 cells; assay type: functional, cell-based
[15] = system: PBMC; assay: Cytotoxicity against human PBMC; assay type: cell-based
[16] = system: RAW264.7; assay: Antiinflammatory activity in mouse RAW264.7 cells assessed as inhibition of LPS-induced iNOS expression at 5 to 10 ug/ml by Western blotting; assay type: functional, cell-based
Summary of the method: (§4)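 RAW264.7 macrophages in DMEM with 10% FBS were pretreated 1 h with drug (0−10 μg/mL), then co-stimulated with 100 ng/mL LPS for 24 h. Lysates (ice-cold Triton lysis buffer, pH 7.9) were blotted for iNOS or COX-2, with about 30 μg protein per lane and ECL detection. Bands normalized to β-actin, expressed relative to the LPS-only group as 100%.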

[17] = system: RAW264.7; assay: Antiinflammatory activity in mouse RAW264.7 cells assessed as inhibition of LPS-induced COX2 expression at 5 to 10 ug/ml by Western blotting; assay type: functional, cell-based; summary of the method: as §4
[18] = system: Mus musculus; assay: Antiinflammatory activity in ICR mouse assessed as inhibition of carrageenan-induced nitric oxide level in paw serum at 1 to 10 mg/kg, ip administered 30 mins before carrageenan challenge measured after 5 hrs by Griess method; assay type: functional, organism-based
Summary of the method: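 Mice pretreated i.p. 30 min before intraplantar 1% carrageenan; samples taken 5 h after injection. Homogenates diluted fourfold in water, deproteinized with zinc sulfate to a final 15 mg/mL, centrifuged at 10000g for 5 min. Supernatant mixed 1:1 with Griess reagent, 10 min at room temperature, A540. Nitrite quantified against a sodium nitrite standard curve.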

[19] = system: Mus musculus; assay: Antiinflammatory activity in ICR mouse assessed as inhibition of carrageenan-induced malondialdehyde level in paw serum at 1 mg/kg, ip administered 30 mins before carrageenan challenge measured after 5 hrs by TRARS method; assay type: functional, organism-based; parameters: dose 1 mg/kg; summary of the method: as §3
[20] = system: Mus musculus; assay: Antiinflammatory activity in ICR mouse assessed as inhibition of carrageenan-induced malondialdehyde level in paw at 10 mg/kg, ip administered 30 mins before carrageenan challenge by TRARS method; assay type: functional, organism-based; parameters: dose 10 mg/kg; summary of the method: as §3
[21] = system: Mus musculus; assay: Antiinflammatory activity in ICR mouse assessed as inhibition of carrageenan-induced decrease in CAT activity in liver at 5 mg/kg, ip administered 30 mins before carrageenan challenge measured after 5 hrs; assay type: functional, organism-based; parameters: dose 5 mg/kg; summary of the method: as §2
[22] = system: Mus musculus; assay: Antiinflammatory activity in ICR mouse assessed as inhibition of carrageenan-induced decrease in SOD activity in liver at 5 mg/kg, ip administered 30 mins before carrageenan challenge measured after 5 hrs; assay type: functional, organism-based; parameters: dose 5 mg/kg; summary of the method: as §2
[23] = system: Mus musculus; assay: Antiinflammatory activity in ICR mouse assessed as inhibition of carrageenan-induced decrease in GPx activity in liver at 5 mg/kg, ip administered 30 mins before carrageenan challenge measured after 5 hrs; assay type: functional, organism-based; parameters: dose 5 mg/kg; summary of the method: as §2
[24] = system: Mus musculus; assay: Antiinflammatory activity in ICR mouse assessed as inhibition of carrageenan-induced TNFalpha level in paw serum at 5 to 10 mg/kg, ip administered 30 mins before carrageenan challenge measured after 5 hrs by ELISA

COc1ccc2c(c1)c(CC(=O)O)c(C)n2C(=O)c1ccc(Cl)cc1 [INDOMETHACIN]
inhibition [1]: Active | inhibition in vivo at 10 mg/kg [2]: 61.5% | inhibition in vivo at 10 mg/kg [3]: 58.1% | inhibition [4]: Active | inhibition [5]: Active | inhibition [6]: Active | inhibition [7]: Active | inhibition [8]: Active | inhibition [9]: Active

C=C[C@](C)(O)CC[C@@H]1[C@@]2(C)CCCC(C)(C)[C@@H]2CC[C@@]1(C)O [SCLAREOL]
inhibition [10]: Dose-dependent effect | Activity [11]: Non-toxic | IC50 [12]: 6 µg/mL (≈ 19.4 µM) | IC50 [13]: 7 µg/mL (≈ 22.7 µM) | IC50 [14]: 10.6 µg/mL (≈ 34.4 µM) | IC50 [15]: 10.7 µg/mL (≈ 34.7 µM) | inhibition [16]: Active | inhibition [17]: Active | inhibition [1]: Active | inhibition [18]: Active | inhibition [19]: Active | inhibition in vivo at 10 mg/kg [2]: 69.6% | inhibition in vivo at 10 mg/kg [3]: 70.3% | inhibition [4]: Active | inhibition [20]: Active | inhibition [21]: Active | inhibition [22]: Active | inhibition [23]: Active | inhibition [24]: Active
